PubChem BioAssay
Calls of active or inactive are those of the source.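 How the source made its calls, unless noted: active means Her2 level under about 52% in both replicate screens, with viability over 70% of control (limit read from the data); inconclusive means Her2 under the limit in one screen only, or viability under 70%; inactive means Her2 level above the set limit.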

Experiments:
[1] = Her2 expression decrease, cell viability multiplex – SKBR3 breast tumor cells, AlphaScreen, ATP viability, primary screen (AID 461); settings: SKBR3 Her2 protein level, 18-24 h, measured here: SKBR3 viability, ATP luminescence, at 10 µM;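 on Her2 level: lower value means less Her2 protein in the cells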;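 on viability: percent of carrier control wells set as 100% viability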
[2] = target: Receptor tyrosine-protein kinase erbB-2 (Homo sapiens) (UniProt P04626); test: as above; settings: 18-24 h, at 10 µM, stronger effect = lower value
[3] = reduced viability of SK-BR-3 breast cancer cells – cell-based, 24 h, human, pilot screen (AID 572;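 active means viability at or below 10% of carrier control in both of two separate runs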;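 further: compound exposure lasted between 18 and 24 h rather than exactly 24 h; 100% = carrier-treated control wells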); settings: SK-BR-3 viability, CellTiter-Glo luminescence, at 10 µM, stronger effect = lower value
[4] = HUVEC growth inhibition – cell-based, human, primary screen (AID 575;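 active means viability at or below 30% in both replicate assays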;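 further: 100% = median of untreated cell wells with 0.1% DMSO on each plate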); settings: HUVEC proliferation, CellTiter-Glo luminescence, 72 h; at 10 µM; stronger effect = lower value
Summary of the method: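 Test system: HUVEC primary cells. Quantity: 1250 endothelial cells in each well. Dosing: single-point 10 µM, DMSO 0.1% final. Incubation: 72 h treatment at 37 °C. Measured by: CTG luminescence. Control set: DMSO cell controls and MePR drug controls. Plate: collagen-coated 384-well format.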

[5] = H69AR cell proliferation blockers – human, duplicate replicates, primary screen (AID 580;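 active means viability at or under a set limit in both replicates, limit being median viability minus 3 SD, cut at about 48% in these data, passing the limit was not always enough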;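 further: 100% = mean luminescence of untreated wells and 0% = no signal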); settings: H69AR lung tumor cells viability, ATP luminescence, 72 h; at 10 µM; stronger effect = lower value
[6] = MRP1 drug-resistance reversers in H69AR cells – cell-based, doxorubicin co-treatment, pilot screen (AID 601;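 active means viability loss from added drug above about 55%, and viability with drug at most 40%, in both replicates, limit read from the data, passing the limit was not always enough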); settings: CellTiter-Glo, 72 h, at 10 µM; for differential viability (reversal): stronger effect = higher value
[7] = yeast transport mutant growth inhibition pilot in 384-well plates, post-Golgi transport modulator project (AID 636; in the data active means inhibition above about 31%); settings: absorbance 615 nm, about 18 h, stronger effect = higher value
[8] = growth suppression of yeast trafficking mutant, preliminary HTS, modulators of trafficking downstream of Golgi apparatus project, 1536-format plate, OD 615 nm (AID 637; in the data active means inhibition above about 30%); settings: yeast transport mutant growth, absorbance 615 nm, 18 h; stronger effect = higher value
[9] = H69AR cells + 2 uM doxorubicin, measured here: viability with 2 uM doxorubicin, stronger effect = lower value
[10] = H69AR cells, compound alone cytotoxicity

Sequence of Receptor tyrosine-protein kinase erbB-2 (Homo sapiens) (P04626 whole entry, looked up): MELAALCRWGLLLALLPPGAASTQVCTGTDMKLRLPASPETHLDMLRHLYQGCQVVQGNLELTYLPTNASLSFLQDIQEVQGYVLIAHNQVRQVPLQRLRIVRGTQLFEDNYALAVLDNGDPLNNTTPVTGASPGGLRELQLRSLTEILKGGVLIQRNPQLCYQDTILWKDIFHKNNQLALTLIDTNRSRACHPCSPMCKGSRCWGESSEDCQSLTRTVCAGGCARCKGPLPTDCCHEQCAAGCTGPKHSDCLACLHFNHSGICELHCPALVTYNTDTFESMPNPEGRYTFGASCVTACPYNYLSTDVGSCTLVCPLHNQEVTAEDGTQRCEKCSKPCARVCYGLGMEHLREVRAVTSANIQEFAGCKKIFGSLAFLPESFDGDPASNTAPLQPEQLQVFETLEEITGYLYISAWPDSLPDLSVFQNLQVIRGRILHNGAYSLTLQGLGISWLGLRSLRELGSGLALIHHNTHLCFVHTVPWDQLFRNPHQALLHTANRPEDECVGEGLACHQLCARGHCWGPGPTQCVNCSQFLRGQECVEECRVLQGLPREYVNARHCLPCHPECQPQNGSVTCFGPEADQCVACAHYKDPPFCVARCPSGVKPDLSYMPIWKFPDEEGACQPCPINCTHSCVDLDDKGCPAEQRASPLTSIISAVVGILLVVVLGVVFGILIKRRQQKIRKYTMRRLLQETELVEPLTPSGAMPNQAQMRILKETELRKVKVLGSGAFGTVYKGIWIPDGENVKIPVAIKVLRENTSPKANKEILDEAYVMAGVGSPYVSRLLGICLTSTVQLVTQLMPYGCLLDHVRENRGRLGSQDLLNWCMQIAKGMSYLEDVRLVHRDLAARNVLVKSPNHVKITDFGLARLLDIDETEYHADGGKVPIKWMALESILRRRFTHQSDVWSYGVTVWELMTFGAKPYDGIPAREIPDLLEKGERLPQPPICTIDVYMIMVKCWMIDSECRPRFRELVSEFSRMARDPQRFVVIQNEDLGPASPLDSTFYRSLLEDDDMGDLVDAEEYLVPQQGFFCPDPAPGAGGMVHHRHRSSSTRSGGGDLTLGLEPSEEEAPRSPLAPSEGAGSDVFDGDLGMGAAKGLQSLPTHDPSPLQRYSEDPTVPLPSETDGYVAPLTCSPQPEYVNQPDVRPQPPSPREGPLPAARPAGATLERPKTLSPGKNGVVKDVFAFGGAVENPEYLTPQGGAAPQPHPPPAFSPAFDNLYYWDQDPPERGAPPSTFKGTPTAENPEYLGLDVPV

Structure (SMILES) | viability [1] | Her2 level [2] | viability [3] | viability [4] | viability [5] | differential viability (reversal) ([6]; H69AR cells + 2 uM doxorubicin) | viability [6, 9] | viability [6, 10] | inhibition [7] | inhibition [8]
COc1ccc(CCNC(=O)C2CCN(S(=O)(=O)c3cc(OC)ccc3OC)CC2)cc1 | 93% | 95% (inactive) | 93% (inactive) | 114% (inactive) | 103% (inactive) | 5.9% (inactive) | 96.8% | 103% | -7.97% (inactive) | 4.59% (inactive)
CC(=O)Nc1ccc(Oc2cc(C#N)c(C#N)cc2N2CCCCCC2)cc1 | 108% | 76% (inactive) | 108% (inactive) | 73.5% (inactive) | 89.6% (inactive) | 21.8% (inactive) | 67.8% | 89.6% | -3.03% (inactive) | 0.95% (inactive)
Cc1ncc(CSc2nc3ccccc3[nH]2)c(N)n1 | 104% | 92.5% (inactive) | 104% (inactive) | 115% (inactive) | 104% (inactive) | 16.8% (inactive) | 87.5% | 104% | -2.03% (inactive) | 1.43% (inactive)
Cc1ccccc1CSCC(=O)c1c(N)n(C)c(=O)n(C)c1=O | 86.5% | 86.5% (inactive) | 86.5% (inactive) | 106% (inactive) | 93.5% (inactive) | -2.12% (inactive) | 95.6% | 93.5% | -2.37% (inactive) | -2.22% (inactive)
CC1(C)C(=O)Nc2ccccc2N1C(=O)COC(=O)Cn1cnc2ccccc2c1=O | 110% | 112% (inactive) | 110% (inactive) | 110% (inactive) | 96.3% (inactive) | 1.74% (inactive) | 94.5% | 96.3% | -3.55% (inactive) | -5.5% (inactive)
C/C(N)=C(/C#N)C(=O)CSc1nnc(Nc2c(C)cccc2C)s1 | 108% | 79.5% (inactive) | 108% (inactive) | 93.7% (inactive) | 103% (inactive) | 28.5% (inactive) | 74.6% | 103% | -2.84% (inactive) | 3.02% (inactive)
COC(=O)c1ccc(C)c(NS(=O)(=O)c2ccc3c(c2)OCCO3)c1 | 87.5% | 74% (inactive) | 87.5% (inactive) | 49.2% (inactive) | 35% (active) | -37% (inactive) | 72% | 35% | 1.54% (inactive) | -3.67% (inactive)
CCCOc1cccc(-c2nnc(N)s2)c1 | 102% | 121% (inactive) | 102% (inactive) | 87.4% (inactive) | 100% (inactive) | 21.6% (inactive) | 78.5% | 100% | -4.8% (inactive) | -5.56% (inactive)
COC(=O)C1C(=O)c2c([nH]c(C(=O)OCCOC(C)C)c2C)CC1C (stereo not given) | 100% | 111% (inactive) | 100% (inactive) | 97.8% (inactive) | 99.5% (inactive) | 7.92% (inactive) | 91.6% | 99.5% | -2.11% (inactive) | -11.5% (inactive)
COc1cc(C2=NOC(C(=O)NCc3ccc(F)cc3)C2)cc(OC)c1OC (stereo not given) | 84% | 74.5% (inactive) | 84% (inactive) | 39.9% (inactive) | 31.6% (active) | -52.3% (inactive) | 83.9% | 31.6% | -4.74% (inactive) | -1.43% (inactive)
CCOC(=O)C1=C(C)NC(SC(C)=O)=NC1c1ccc(OC(C)=O)c(OC)c1 (stereo not given) | 106% | 95.5% (inactive) | 106% (inactive) | 82.9% (inactive) | 85.3% (inactive) | -9.22% (inactive) | 94.5% | 85.3% | -6.84% (inactive) | -6.36% (inactive)
COC(=O)c1ccccc1NC(=O)CSc1nnnn1C1CCCCC1 | 120% | 112% (inactive) | 120% (inactive) | 81.2% (inactive) | 85.9% (inactive) | 0.925% (inactive) | 85% | 85.9% | -5.6% (inactive) | -2.26% (inactive)
CC(=O)Nc1cccc(OCC(O)Cn2cnc3ccccc32)c1 (stereo not given) | 128% | 110% (inactive) | 128% (inactive) | 90% (inactive) | 97.9% (inactive) | 5.28% (inactive) | 92.7% | 97.9% | -0.14% (inactive) | 7.14% (inactive)
CN(C1CCCCC1)S(=O)(=O)c1ccc(NC(=O)c2ccco2)cc1 | 91.5% | 91.5% (inactive) | 91.5% (inactive) | 80.4% (inactive) | 99.3% (inactive) | 4.14% (inactive) | 95.1% | 99.3% | -5.26% (inactive) | -0.67% (inactive)
CCOC(=O)N1CCC(NC(=O)CSCc2nc(-c3cccc(OC)c3)oc2C)CC1 | 94.5% | 91% (inactive) | 94.5% (inactive) | 97.7% (inactive) | 106% (inactive) | 2.79% (inactive) | 103% | 106% | -2% (inactive) | 3.06% (inactive)
O=S(=O)(c1ccc(S(=O)(=O)N2CCN3CCCC3C2)cc1)N1CCCC1 (stereo not given) | 80.5% | 90.5% (inactive) | 80.5% (inactive) | 104% (inactive) | 98.9% (inactive) | 16.1% (inactive) | 82.8% | 98.9% | -0.77% (inactive) | 0.17% (inactive)
O=C(O)c1cc(=O)cc(C(=O)O)[nH]1 | 80.5% | 91.5% (inactive) | 80.5% (inactive) | 102% (inactive) | 105% (inactive) | 12.5% (inactive) | 92.7% | 105% | 0% (inactive) | 22.9% (inactive)
Cc1cc(NC(=O)Cn2cnc3c(cnn3C(C)(C)C)c2=O)no1 | 91.5% | 100% (inactive) | 91.5% (inactive) | 102% (inactive) | 91.9% (inactive) | 2.12% (inactive) | 89.8% | 91.9% | 0.66% (inactive) | -5.16% (inactive)
Cn1c(=O)c2c(nc(SCc3nn[nH]n3)n2Cc2ccccc2F)n(C)c1=O | 97.5% | 97% (inactive) | 97.5% (inactive) | 94.4% (inactive) | 90.9% (inactive) | -2.83% (inactive) | 93.7% | 90.9% | -0.13% (inactive) | 1.27% (inactive)
CN(C)c1ccc(/C=C/c2ccncc2)cc1 | 96% | 152% (inactive) | 96% (inactive) | 89.9% (inactive) | 90.5% (inactive) | 0.41% (inactive) | 90.1% | 90.5% | 3.03% (inactive) | 4% (inactive)
Cc1ccc(C(=O)Nc2ccc3c(c2)OCO3)cc1S(=O)(=O)N1CCCC1 | 102% | 89% (inactive) | 102% (inactive) | 67.3% (inactive) | 82.6% (inactive) | -0.715% (inactive) | 83.3% | 82.6% | -4% (inactive) | 2.54% (inactive)
O=C(NCCc1ccccc1)C1CCN(S(=O)(=O)N2CCC3(CC2)OCCO3)CC1 | 102% | 88.5% (inactive) | 102% (inactive) | 88.5% (inactive) | 99.3% (inactive) | 10.9% (inactive) | 88.4% | 99.3% | -2.37% (inactive) | 0.16% (inactive)
Cc1nc2ccccn2c1C(=O)NCCCN1CCOCC1 | 91.5% | 94.5% (inactive) | 91.5% (inactive) | 109% (inactive) | 102% (inactive) | 5.8% (inactive) | 96.4% | 102% | -0.27% (inactive) | 4.59% (inactive)
CCC(=O)Nc1ccc(Cl)c(NC(=O)C(C)C)c1 | 97% | 80% (inactive) | 97% (inactive) | 87.9% (inactive) | 111% (inactive) | 7.54% (inactive) | 103% | 111% | -7.97% (inactive) | 6.07% (inactive)
CCC(CC)C(=O)Nc1cccc(C(=O)NCc2ccco2)c1 | 94% | 104% (inactive) | 94% (inactive) | 100% (inactive) | 69.1% (inactive) | -20.5% (inactive) | 89.6% | 69.1% | -3.24% (inactive) | -1.64% (inactive)
Nc1nonc1-c1noc(CCCCCN2C(=O)c3ccccc3C2=O)n1 | 102% | 102% (inactive) | 102% (inactive) | 108% (inactive) | 105% (inactive) | 7.63% (inactive) | 97.6% | 105% | -4.4% (inactive) | -6.61% (inactive)
Cc1nnc2ccc(N3CCN(c4cccc(C(F)(F)F)c4)CC3)nn12 | 97.5% | 77.5% (inactive) | 97.5% (inactive) | 75% (inactive) | 80.3% (inactive) | 18.7% (inactive) | 61.6% | 80.3% | -0.53% (inactive) | -1.15% (inactive)
